Tests used:
[1] = target: Tyrosine-protein kinase ABL (Homo sapiens, UniProt P00519+P42684); assay: Inhibition of Abl tyrosine kinase; format: protein assay
[2] = test system: K562; assay: Cytotoxic effect in K562 cells; details: Homo sapiens
[3] = Alkylating activity (0.1 mM) was determined at pH 7.4; expressed as OD (540n m)/mM of drug); format: ADME; details: pH 7.4, 100 µM
Procedure, shortened: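 Alkylation read as OD at 540 nm per mM of drug. Drug at 0.1 mM was pre-incubated with NBP in TRIS buffer pH 7.4 for 2 h at 37 °C, then triethylamine/acetone was added.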

IC50 [1] [µM] | Alkylating activity [3] | SMILES | IC50 [2] [µM]
> 10 | – | Nc1cccc(Nc2nccc(-c3cccnc3)n2)c1 | 21.7
0.1946 | 0.0002 | Cc1ccc(NC(=O)c2ccc(/N=N/N(C)C)cc2)cc1Nc1nccc(-c2cccnc2)n1 | 2.16
– | 0.0015 | Cc1ccc(NC(=O)c2ccc(N=NN(C)CO)cc2)cc1Nc1nccc(-c2cccnc2)n1 | –
– | – | Cc1ccc(NC(=O)c2ccc(CN3CCN(C)CC3)cc2)cc1Nc1nccc(-c2cccnc2)n1 [IMATINIB] | 0.11
8.6 | – | COCC/N=N/Nc1cccc(Nc2nccc(-c3cccnc3)n2)c1 | 5.39
0.903 | 0.0002 | COCCN=NNc1ccc(C(=O)Nc2cccc(Nc3nccc(-c4cccnc4)n3)c2)cc1 | 16.2
4.89 | – | Nc1ccc(C(=O)Nc2cccc(Nc3nccc(-c4cccnc4)n3)c2)cc1 | 9.88
> 10 | 0.0002 | Cc1ccc(NC(=O)c2ccc(N)cc2)cc1Nc1nccc(-c2cccnc2)n1 | 68
10 | – | c1cc(N/N=N/CCN2CCOCC2)cc(Nc2nccc(-c3cccnc3)n2)c1 | 10.1
> 100 | 0.0013 | Cn1nnc2c(C(N)=O)ncn2c1=O [TEMOZOLOMIDE] | 156

SMILES | IC50 [1] [µM] | Alkylating activity [3] | IC50 [2] [µM]
Cc1ccc(NC(=O)c2ccc(/N=N/N(C)CCCl)cc2)cc1Nc1nccc(-c2cccnc2)n1 | 0.8496 | 0.00014 | 17.4

Source: ChEMBL document CHEMBL1144977, “Synthesis of pyrimidinopyridine-triazene conjugates targeted to abl tyrosine kinase” (Bioorg Med Chem Lett, 2003)
